Assays:
[1] = biological target: 5-hydroxytryptamine receptor 1D (Homo sapiens) (UniProt P28221); experiment: Displacement of [3H]-5-CT from recombinant human 5HT1D receptor transiently expressed in HEKT cell membranes at 10 uM measured after 90 mins by microbeta scintillation counting method relative to control
Procedure, shortened: (§1)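 Primary screen at 10 μM compound, expressed as % receptor inhibition, from at least three experiments.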

[2] = biological target: Alpha-2C adrenergic receptor (Homo sapiens, UniProt P18825); experiment: Displacement of [3H]-rauwolscine from recombinant human alpha2C adrenergic receptor stably expressed in MDCK cells measured after 90 mins by microbeta scintillation counting method; format: cell-based
[3] = biological target: 5-hydroxytryptamine receptor 1E (Homo sapiens) (UniProt P28566); experiment: Displacement of [3H]-5-HT from recombinant human 5HT1E receptor stably expressed in HEK cell membranes at 10 uM measured after 90 mins by microbeta scintillation counting method relative to control; procedure, shortened: as §1
[4] = biological target: Muscarinic acetylcholine receptor M3 (Homo sapiens, UniProt P20309); experiment: Displacement of [3H]-QNB/[3H]-NMS from human muscarinic M3 receptor expressed in stable CHO cells at 10 uM after 90 mins by microbeta scintillation counting method relative to control; format: cell-based; procedure, shortened: as §1
[5] = biological target: Sodium-dependent dopamine transporter (Homo sapiens) (UniProt Q01959); experiment: Displacement of [3H]-Win35428 from recombinant human DAT stably expressed in HEK cells at 10 uM measured after 90 mins by microbeta scintillation counting method relative to control; format: cell-based; procedure, shortened: as §1
[6] = biological target: Nicotinic acetylcholine receptor alpha2/beta4 (Homo sapiens) (UniProt P02708+P30926); experiment: Displacement of [3H]-epibatidine from recombinant human alpha2beta4 nACHR stably expressed in HEK cells at 10 uM measured after 90 mins by microbeta scintillation counting method relative to control; format: cell-based; procedure, shortened: as §1
[7] = biological target: Neuronal acetylcholine receptor; alpha3/beta2 (Homo sapiens) (UniProt P17787+P32297); experiment: Displacement of [3H]-epibatidine from recombinant human alpha3beta2 nACHR stably expressed in HEK cells at 10 uM measured after 90 mins by microbeta scintillation counting method relative to control; format: cell-based; procedure, shortened: as §1
[8] = biological target: D(3) dopamine receptor (Homo sapiens, UniProt P35462); experiment: Displacement of [3H]N-methylspiperone from D3 receptor (unknown origin) measured after 90 mins by microbeta scintillation counting method relative to control
[9] = biological target: T1, 5-hydroxytryptamine receptor 7 (Homo sapiens, UniProt P34969); experiment: Displacement of [3H]-LSD from recombinant human 5HT7A receptor stably expressed in HEK cell membranes measured after 90 mins by microbeta scintillation counting method
[10] = biological target: T2, D2 dopamine receptor (Homo sapiens, UniProt P14416); experiment: Displacement of [3H]N-methylspiperone from recombinant human D2 receptor stably expressed in fibroblast measured after 90 mins by microbeta scintillation counting method
[11] = biological target: 5-hydroxytryptamine receptor 5A (Homo sapiens) (UniProt P47898); experiment: Displacement of [3H]-LSD from recombinant human 5HT5A receptor stably expressed in Flp-In-CHO cell membranes at 10 uM measured after 90 mins by microbeta scintillation counting method relative to control; procedure, shortened: as §1
[12] = biological target: Muscarinic acetylcholine receptor M4 (Homo sapiens) (UniProt P08173); experiment: Displacement of [3H]-QNB/[3H]-NMS from human muscarinic M4 receptor expressed in stable CHO cells at 10 uM after 90 mins by microbeta scintillation counting method relative to control; format: cell-based; procedure, shortened: as §1
[13] = biological target: 5-hydroxytryptamine receptor 1B (Homo sapiens, UniProt P28222); experiment: Displacement of [3H]-5-CT from recombinant human 5HT1B receptor stably expressed in HEK cell membranes measured after 90 mins by microbeta scintillation counting method
[14] = biological target: Histamine H3 receptor (Homo sapiens, UniProt Q9Y5N1); experiment: Displacement of [3H]-alpha-methylhistamine from human histamine H3 receptor stably expressed in HEK Flp-In cells at 10 uM after 90 mins by microbeta scintillation counting method relative to control; format: cell-based; procedure, shortened: as §1
[15] = biological target: Alpha-2A adrenergic receptor (Homo sapiens, UniProt P08913); experiment: Displacement of [3H]-rauwolscine from recombinant human alpha2A adrenergic receptor stably expressed in MDCK cells measured after 90 mins by microbeta scintillation counting method; format: cell-based
[16] = biological target: T3, Sodium-dependent noradrenaline transporter (Homo sapiens, UniProt P23975); experiment: Displacement of [3H]-nisoxetine from recombinant human NET stably expressed in HEK cells at 10 uM measured after 90 mins by microbeta scintillation counting method relative to control; format: cell-based; procedure, shortened: as §1
[17] = biological target: D(4) dopamine receptor (Homo sapiens, UniProt P21917); experiment: Displacement of [3H]N-methylspiperone from recombinant human D4 receptor stably expressed in HEK cell membranes measured after 90 mins by microbeta scintillation counting method
[18] = biological target: 5-hydroxytryptamine receptor 2A (Homo sapiens, UniProt P28223); experiment: Displacement of [3H]-ketanserin from 5HT2A receptor (unknown origin) measured after 90 mins by microbeta scintillation counting method
[19] = biological target: Muscarinic acetylcholine receptor M2 (Homo sapiens) (UniProt P08172); experiment: Displacement of [3H]-QNB/[3H]-NMS from human muscarinic M2 receptor expressed in stable CHO cells at 10 uM after 90 mins by microbeta scintillation counting method relative to control; format: cell-based; procedure, shortened: as §1
[20] = biological target: Alpha-2B adrenergic receptor (Homo sapiens, UniProt P18089); experiment: Displacement of [3H]-rauwolscine from recombinant human alpha2B adrenergic receptor transiently expressed in HEKT cells at 10 uM measured after 90 mins by microbeta scintillation counting method relative to control; format: cell-based; conditions: probe [3H]-rauwolscine
[21] = biological target: Muscarinic acetylcholine receptor M4 (Homo sapiens, UniProt P08173); experiment: Displacement of [3H]-QNB/[3H]-NMS from human muscarinic M4 receptor expressed in stable CHO cells after 90 mins by microbeta scintillation counting method; format: cell-based
[22] = biological target: D(4) dopamine receptor (Homo sapiens) (UniProt P21917); experiment: Displacement of [3H]N-methylspiperone from recombinant human D4 receptor stably expressed in HEK cell membranes at 10 uM measured after 90 mins by microbeta scintillation counting method relative to control
[23] = biological target: T3, Sodium-dependent noradrenaline transporter; experiment: Displacement of [3H]-nisoxetine from recombinant human NET stably expressed in HEK cells measured after 90 mins by microbeta scintillation counting method; format: cell-based
[24] = biological target: T1, 5-hydroxytryptamine receptor 7; experiment: Displacement of [3H]-LSD from recombinant human 5HT7A receptor stably expressed in HEK cell membranes at 10 uM measured after 90 mins by microbeta scintillation counting method relative to control; procedure, shortened: as §1
[25] = biological target: Muscarinic acetylcholine receptor M2 (Homo sapiens, UniProt P08172); experiment: Displacement of [3H]-QNB/[3H]-NMS from human muscarinic M2 receptor expressed in stable CHO cells after 90 mins by microbeta scintillation counting method; format: cell-based
[26] = biological target: T2, D2 dopamine receptor; experiment: Displacement of [3H]N-methylspiperone from recombinant human D2 receptor stably expressed in fibroblast at 10 uM measured after 90 mins by microbeta scintillation counting method relative to control; conditions: fibroblasts stably expressing recombinant human D2 receptor, probe [3H]N-methylspiperone
[27] = biological target: 5-hydroxytryptamine receptor 2C (Homo sapiens) (UniProt P28335); experiment: Displacement of [3H]-mesulergine from recombinant human 5HT2C receptor transiently expressed in HEKT cell membranes at 10 uM measured after 90 mins by microbeta scintillation counting method relative to control; procedure, shortened: as §1
[28] = biological target: D(1B) dopamine receptor (Homo sapiens, UniProt P21918); experiment: Displacement of [3H]-SCH23390 from recombinant human D5 receptor transiently expressed in HEK cell membranes at 10 uM measured after 90 mins by microbeta scintillation counting method relative to control; procedure, shortened: as §1

5-hydroxytryptamine receptor 1D (Homo sapiens), sequence (P28221 whole entry): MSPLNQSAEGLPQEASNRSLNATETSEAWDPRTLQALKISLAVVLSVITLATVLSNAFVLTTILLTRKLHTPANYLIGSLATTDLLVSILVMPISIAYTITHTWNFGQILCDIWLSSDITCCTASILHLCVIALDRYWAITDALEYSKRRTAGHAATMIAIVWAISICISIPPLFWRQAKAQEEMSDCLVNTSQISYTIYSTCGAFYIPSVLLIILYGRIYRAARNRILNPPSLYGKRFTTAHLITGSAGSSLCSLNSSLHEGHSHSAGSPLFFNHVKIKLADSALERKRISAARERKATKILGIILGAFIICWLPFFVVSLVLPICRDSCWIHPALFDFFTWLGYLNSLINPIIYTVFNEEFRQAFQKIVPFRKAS
5-hydroxytryptamine receptor 5A (Homo sapiens), sequence (P47898 whole entry): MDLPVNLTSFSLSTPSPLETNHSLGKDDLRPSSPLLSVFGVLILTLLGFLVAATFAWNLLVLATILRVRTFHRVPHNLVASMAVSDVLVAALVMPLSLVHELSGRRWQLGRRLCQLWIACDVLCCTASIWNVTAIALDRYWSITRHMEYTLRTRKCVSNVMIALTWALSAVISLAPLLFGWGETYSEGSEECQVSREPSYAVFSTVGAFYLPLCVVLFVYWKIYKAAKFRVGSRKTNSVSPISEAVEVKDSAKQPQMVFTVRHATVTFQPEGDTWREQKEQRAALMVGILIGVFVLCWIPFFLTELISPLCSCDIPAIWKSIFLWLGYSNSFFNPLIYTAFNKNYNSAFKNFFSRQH
D(3) dopamine receptor, sequence (P35462 whole entry): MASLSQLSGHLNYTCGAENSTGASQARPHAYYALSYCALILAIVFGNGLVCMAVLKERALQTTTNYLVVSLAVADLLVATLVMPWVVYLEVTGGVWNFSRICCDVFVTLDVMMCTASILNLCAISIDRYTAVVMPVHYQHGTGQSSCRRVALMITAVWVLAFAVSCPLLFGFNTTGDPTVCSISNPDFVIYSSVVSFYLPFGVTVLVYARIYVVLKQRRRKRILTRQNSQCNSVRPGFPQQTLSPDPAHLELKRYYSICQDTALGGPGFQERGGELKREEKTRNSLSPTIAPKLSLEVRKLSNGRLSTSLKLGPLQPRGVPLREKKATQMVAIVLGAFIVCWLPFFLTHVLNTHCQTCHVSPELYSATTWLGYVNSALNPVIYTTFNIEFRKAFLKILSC
T3 sequence (P23975 whole entry): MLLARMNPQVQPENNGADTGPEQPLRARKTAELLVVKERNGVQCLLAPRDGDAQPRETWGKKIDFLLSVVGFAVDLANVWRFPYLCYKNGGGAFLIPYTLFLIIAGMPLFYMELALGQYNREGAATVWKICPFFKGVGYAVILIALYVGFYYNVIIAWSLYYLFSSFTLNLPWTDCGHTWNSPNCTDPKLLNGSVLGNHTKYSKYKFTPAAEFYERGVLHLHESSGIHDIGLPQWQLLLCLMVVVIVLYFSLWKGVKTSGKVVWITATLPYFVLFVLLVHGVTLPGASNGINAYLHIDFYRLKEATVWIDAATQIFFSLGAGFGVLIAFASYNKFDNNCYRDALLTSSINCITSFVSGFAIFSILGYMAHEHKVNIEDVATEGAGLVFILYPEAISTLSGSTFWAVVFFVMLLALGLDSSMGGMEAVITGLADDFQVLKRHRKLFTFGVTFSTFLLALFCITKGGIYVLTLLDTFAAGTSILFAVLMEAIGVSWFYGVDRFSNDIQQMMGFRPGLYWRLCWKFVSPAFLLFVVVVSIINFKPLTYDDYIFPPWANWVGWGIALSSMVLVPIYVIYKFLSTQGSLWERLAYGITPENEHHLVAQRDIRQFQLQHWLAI
T2 sequence (P14416 whole entry): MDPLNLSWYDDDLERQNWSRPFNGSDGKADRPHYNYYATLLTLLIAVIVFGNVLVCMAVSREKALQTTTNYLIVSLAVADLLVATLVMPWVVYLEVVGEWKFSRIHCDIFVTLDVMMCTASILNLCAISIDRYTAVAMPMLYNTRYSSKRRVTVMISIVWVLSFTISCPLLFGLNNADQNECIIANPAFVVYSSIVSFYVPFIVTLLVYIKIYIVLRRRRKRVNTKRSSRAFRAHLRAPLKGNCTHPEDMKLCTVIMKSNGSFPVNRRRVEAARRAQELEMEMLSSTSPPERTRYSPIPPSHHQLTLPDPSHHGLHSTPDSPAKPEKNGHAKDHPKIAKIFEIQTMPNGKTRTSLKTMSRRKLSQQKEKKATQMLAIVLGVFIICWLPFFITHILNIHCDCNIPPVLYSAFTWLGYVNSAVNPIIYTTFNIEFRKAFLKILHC
T1 sequence (P34969 whole entry): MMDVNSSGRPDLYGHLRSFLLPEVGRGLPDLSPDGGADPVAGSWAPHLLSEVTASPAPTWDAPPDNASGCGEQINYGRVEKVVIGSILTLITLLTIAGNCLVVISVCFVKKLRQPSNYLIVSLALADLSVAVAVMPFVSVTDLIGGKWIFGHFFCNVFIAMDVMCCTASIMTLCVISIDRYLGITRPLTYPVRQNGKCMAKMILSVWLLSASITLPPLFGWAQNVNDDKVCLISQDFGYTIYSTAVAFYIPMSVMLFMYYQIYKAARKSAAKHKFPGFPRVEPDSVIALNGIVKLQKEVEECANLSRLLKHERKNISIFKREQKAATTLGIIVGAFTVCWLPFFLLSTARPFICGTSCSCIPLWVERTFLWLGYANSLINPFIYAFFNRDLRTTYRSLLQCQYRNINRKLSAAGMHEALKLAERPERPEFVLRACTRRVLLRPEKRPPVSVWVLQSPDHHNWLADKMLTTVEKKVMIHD
Alpha-2C adrenergic receptor, sequence (P18825 whole entry): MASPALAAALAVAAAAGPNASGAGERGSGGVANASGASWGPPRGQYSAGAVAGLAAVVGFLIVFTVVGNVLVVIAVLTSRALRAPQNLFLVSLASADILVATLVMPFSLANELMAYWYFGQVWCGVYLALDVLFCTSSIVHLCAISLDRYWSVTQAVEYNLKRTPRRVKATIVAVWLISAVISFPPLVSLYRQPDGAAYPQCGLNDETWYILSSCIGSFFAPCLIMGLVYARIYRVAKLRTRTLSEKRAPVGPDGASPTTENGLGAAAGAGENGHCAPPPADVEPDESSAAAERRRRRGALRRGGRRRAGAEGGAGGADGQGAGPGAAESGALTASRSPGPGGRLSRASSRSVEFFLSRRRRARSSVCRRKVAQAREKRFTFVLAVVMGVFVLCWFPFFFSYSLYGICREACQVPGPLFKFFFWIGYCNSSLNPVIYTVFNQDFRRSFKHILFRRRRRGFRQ
5-hydroxytryptamine receptor 1E (Homo sapiens), sequence (P28566 whole entry): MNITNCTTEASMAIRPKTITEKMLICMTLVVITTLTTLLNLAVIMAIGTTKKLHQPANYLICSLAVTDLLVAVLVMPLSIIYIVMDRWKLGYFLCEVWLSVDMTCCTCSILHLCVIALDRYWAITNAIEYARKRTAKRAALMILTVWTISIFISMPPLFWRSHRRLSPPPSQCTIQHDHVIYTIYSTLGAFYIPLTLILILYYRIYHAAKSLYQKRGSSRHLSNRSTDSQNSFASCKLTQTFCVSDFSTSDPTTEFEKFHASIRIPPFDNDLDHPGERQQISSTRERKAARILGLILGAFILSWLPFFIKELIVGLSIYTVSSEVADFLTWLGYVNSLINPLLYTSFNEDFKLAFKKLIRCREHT
Sodium-dependent dopamine transporter (Homo sapiens), sequence (Q01959 whole entry): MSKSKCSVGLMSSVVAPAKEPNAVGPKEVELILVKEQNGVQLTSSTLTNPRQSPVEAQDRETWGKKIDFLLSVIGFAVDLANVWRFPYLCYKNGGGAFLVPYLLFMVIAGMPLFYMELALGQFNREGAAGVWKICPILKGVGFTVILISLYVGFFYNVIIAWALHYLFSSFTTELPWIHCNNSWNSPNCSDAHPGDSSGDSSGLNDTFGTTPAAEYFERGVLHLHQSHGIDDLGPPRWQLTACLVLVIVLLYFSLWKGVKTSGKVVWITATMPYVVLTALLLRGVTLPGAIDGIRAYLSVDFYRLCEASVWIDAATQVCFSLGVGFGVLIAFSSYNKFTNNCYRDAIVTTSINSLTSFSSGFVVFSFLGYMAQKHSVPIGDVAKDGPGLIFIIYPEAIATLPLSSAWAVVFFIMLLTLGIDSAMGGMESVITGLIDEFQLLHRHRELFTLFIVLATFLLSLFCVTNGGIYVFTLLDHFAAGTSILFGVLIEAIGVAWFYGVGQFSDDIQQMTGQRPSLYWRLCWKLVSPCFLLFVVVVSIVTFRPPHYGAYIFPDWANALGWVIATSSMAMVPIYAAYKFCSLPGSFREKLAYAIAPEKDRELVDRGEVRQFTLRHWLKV
Muscarinic acetylcholine receptor M4, sequence (P08173 whole entry): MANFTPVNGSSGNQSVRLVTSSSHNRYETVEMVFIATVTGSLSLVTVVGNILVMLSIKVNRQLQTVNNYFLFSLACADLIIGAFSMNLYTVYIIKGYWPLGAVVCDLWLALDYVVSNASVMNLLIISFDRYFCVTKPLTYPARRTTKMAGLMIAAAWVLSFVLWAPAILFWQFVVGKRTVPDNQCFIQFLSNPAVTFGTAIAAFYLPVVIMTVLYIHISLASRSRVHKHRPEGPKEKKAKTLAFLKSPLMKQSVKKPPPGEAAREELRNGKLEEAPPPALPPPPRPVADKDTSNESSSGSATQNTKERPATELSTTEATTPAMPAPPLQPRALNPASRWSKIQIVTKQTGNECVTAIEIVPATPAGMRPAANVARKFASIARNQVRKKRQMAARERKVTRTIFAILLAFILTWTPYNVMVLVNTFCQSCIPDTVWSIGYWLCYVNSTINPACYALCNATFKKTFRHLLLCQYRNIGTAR
Muscarinic acetylcholine receptor M4 (Homo sapiens), sequence (P08173 whole entry): as above

COc1ccccc1N1CCN(CCCSc2nnc(-c3ccccc3)n2C)CC1
inhibition [1]: > 50%
Ki [2]: 433 nM
inhibition [3]: < 50%
inhibition [4]: < 50%
inhibition [5]: < 50%
inhibition [6]: < 50%
inhibition [7]: < 50%
Ki [8]: 6 nM
Ki [9]: 128 nM
Ki [10]: 577 nM
inhibition [11]: < 50%
inhibition [12]: < 50%
Ki [13]: 2030 nM
inhibition [14]: < 50%
Ki [15]: 221 nM
inhibition [16]: < 50%
Ki [17]: 721 nM
Ki [18]: 1410 nM
inhibition [19]: < 50%

COc1ccccc1N1CCC2(CCN(CCCSc3nnc(-c4ccccc4)n3C)CC2)CC1
inhibition at […], 10 µM [20]: < 50%
inhibition [1]: < 50%
Ki [21]: 590 nM
Ki [2]: 1560 nM
inhibition [3]: < 50%
inhibition [22]: < 50%
inhibition [5]: < 50%
inhibition [6]: < 50%
inhibition [7]: < 50%
Ki [8]: 94 nM
Ki [23]: 931 nM
inhibition [24]: < 50%
Ki [25]: 52 nM
inhibition [11]: < 50%
inhibition at […], 10 µM [26]: < 50%
inhibition [27]: < 50%
inhibition [28]: < 50%

Reference: ChEMBL document CHEMBL4396871, “Leveraging a Low-Affinity Diazaspiro Orthosteric Fragment to Reduce Dopamine D3 Receptor (D3R) Ligand Promiscuity across Highly Conserved Aminergic G-Protein-Coupled Receptors (GPCRs)” (J Med Chem, 2019)
